{"data": "Measured values collected from several papers", "PPARA": "Peroxisome proliferator-activated receptor alpha (PPARA, Homo sapiens, UniProt Q07869)", "CASP9": "Caspase-9 (CASP9, Homo sapiens, UniProt P55211)", "note": "Compare with care: the assays were run in different laboratories."}
{"Structure (SMILES)": "CN[C@@H](C)C(=O)N[C@@H](CNC(=O)c1ccc(S(=O)(=O)F)c(OC)c1)C(=O)N1CCC[C@H]1C(=O)N[C@@H]1CCc2c(F)cccc21", "target": "E3 ubiquitin-protein ligase XIAP, BIR3 (XIAP, Homo sapiens, UniProt P98170)", "test": "enzyme activity, inhibitor", "endpoint": "kinact", "result": "0.0258 s⁻¹"}
{"Structure (SMILES)": "COc1ccc(S(=O)(=O)N(CC(=O)NO)CC(C)C)cc1", "target": "Interstitial collagenase (MMP1, Homo sapiens, UniProt P03956)", "test": "enzyme activity, inhibitor", "conditions": "0.1 µM", "endpoint": "inhibition", "result": "2%"}
{"Structure (SMILES)": "Cc1nn(C)cc1-c1nc2c(N3CCN(Cc4ccc(Cl)cc4)CC3)c(Cl)cnc2[nH]1", "target": "Cyclin-dependent kinase-like 1 (CDKL1, Homo sapiens, UniProt Q00532)", "test": "binding, competition with immobilised ligand", "conditions": "1 µM", "endpoint": "remaining binding", "result": "100%"}
{"Structure (SMILES)": "C#Cc1n[nH]c2c(-c3cn([C@@H](C)c4ccccn4)c(=O)[nH]c3=O)cc(F)cc12", "target": "Eukaryotic elongation factor 2 kinase (EEF2K, Homo sapiens, UniProt O00418)", "test": "enzyme activity, inhibitor", "conditions": "0.1 µM", "endpoint": "inhibition", "result": "4.2%"}
{"Structure (SMILES)": "CC1CCC(C(C)C)C(P(=O)(c2ccccc2)c2ccccc2)C1 (stereo not shown)", "target": "Potassium voltage-gated channel subfamily A member 5 (KCNA5, Homo sapiens, UniProt P22460)", "test": "ion current, inhibitor, patch clamp", "conditions": "1 µM", "endpoint": "remaining activity", "result": "-94.5%"}
{"Structure (SMILES)": "O=C(O)C(F)(F)C(F)(F)C(F)(F)C(F)(F)C(F)(F)C(F)(F)F", "target": "PPARA", "test": "reporter gene, agonist, luciferase", "test system": "COS-7", "endpoint": "Emax", "result": "113%"}
{"Structure (SMILES)": "CN1CCN(c2ccc(Nc3nccc(-c4cccc([N+](=O)[O-])c4)n3)cc2C(F)(F)F)CC1", "target": "Calcium-dependent protein kinase 1 (CDPK1, Plasmodium falciparum, UniProt P62344)", "test": "binding", "conditions": "10 µM", "endpoint": "remaining binding", "result": "4.2%"}
{"Structure (SMILES)": "COc1ncccc1-c1cnn2ccc(N3CCN(C(=O)OC(C)C)CC3)nc12", "target": "Myosin-IIIa (MYO3A, Homo sapiens, UniProt Q8NEV4)", "test": "binding, competition with immobilised ligand", "conditions": "1 µM", "endpoint": "remaining binding", "result": "95%"}
{"Structure (SMILES)": "Clc1cccc(-c2c[nH]c3nccc(N4CCOCC4)c23)c1", "target": "Serine/threonine-protein kinase 4 (STK4, Homo sapiens, UniProt Q13043)", "test": "thermal stability, DSF", "endpoint": "ΔTm", "result": "> 7.4 °C"}
{"Structure (SMILES)": "COC(=O)CC[C@H](NC(=O)[C@H](CC(C)C)NC(=O)OCc1ccccc1)C(=O)N[C@@H](Cc1cnc[nH]1)C(=O)N[C@@H](CC(=O)OC)C(=O)CF", "target": "CASP9", "test": "enzyme activity, inhibitor", "conditions": "1 µM", "endpoint": "inhibition", "result": "50%"}
{"Structure (SMILES)": "COc1cc(Nc2ncc(F)c(Nc3ccc4c(n3)NC(=O)C(C)(C)O4)n2)cc(OC)c1OC", "target": "Serine/threonine-protein kinase NIM1 (NIM1K, Homo sapiens, UniProt Q8IY84)", "test": "binding, competition with immobilised ligand", "conditions": "10 µM", "endpoint": "inhibition", "result": "84%"}
{"Structure (SMILES)": "Nc1ncc(-c2nc(N3CCOCC3)nc(N3CCOCC3)n2)c(C(F)F)n1", "target": "Serine/threonine-protein kinase OSR1 (OXSR1, Homo sapiens, UniProt O95747)", "test": "binding, competition with immobilised ligand", "conditions": "10 µM", "endpoint": "remaining binding", "result": "54%"}
{"Structure (SMILES)": "O=S(=O)(O)C(F)(F)C(F)(F)C(F)(F)C(F)(F)C(F)(F)C(F)(F)C(F)(F)C(F)(F)F", "target": "PPARA", "test": "reporter gene, agonist, luciferase", "endpoint": "Emax", "result": "33%"}
{"Structure (SMILES)": "O=C(Nc1cccnn1)N1CCN([C@@H]2CCOc3cc(C(F)(F)F)ccc32)CC1", "target": "Corticotropin-releasing factor receptor 1 (CRHR1, Homo sapiens, UniProt P34998)", "test": "ligand displacement", "conditions": "20 µM", "endpoint": "inhibition", "result": "-62%"}
{"Structure (SMILES)": "O=C(O)C(F)(F)C(F)(F)C(F)(F)C(F)(F)C(F)(F)C(F)(F)C(F)(F)F", "target": "PPARA", "test": "reporter gene, agonist, luciferase", "test system": "COS-7", "endpoint": "Emax", "result": "92%"}
{"Structure (SMILES)": "Cc1ncc(C)n2nc(/C=C/c3nc(N4CCCC4)cc(N4CCOCC4)n3)nc12", "target": "CASP9", "test": "enzyme activity, inhibitor", "conditions": "10 µM", "endpoint": "inhibition", "result": "11%"}
